# Screens: PubChem BioAssay, several laboratories
# This is a sample that favours compounds with a hit; in the whole collection about 5.5% have one here.
# BB579 growth dn – chemicals that inhibit yeast BB579 growth in restrictive medium (lifespan-shortening candidates); inhibition, % at 10 µM; AID 804; hit rate 0.51% among 140,000; S. cerevisiae BB579 growth, OD615, 48 h;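 active = inhibition above a set limit, 3 SD over the mean compound inhibition, cut at about 44% in these data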
#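 System: DeaD yeast strain BB579; buffer or medium: CSMM-D dextrose restrictive medium; technique: OD at 615 nm; schedule: 4 h cell preincubation, 48 h compound exposure, 30 °C humidified; doses: single 10 µM dose; controls: amphotericin B 10 µg/mL, positive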
# Yeast life ext – extends the lifespan of yeast; AID 775; S. cerevisiae growth with nicotinamide, OD615; deaD strain in restrictive glucose medium; hit rate 0.68% among 130,000; inhibition of the nicotinamide effect, % at 10 µM;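 active = inhibition above a set limit, placed 3 SD over the median of all compounds, cut at about 26% in these data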;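 note: 0% = nicotinamide-treated wells and 100% = cells grown without nicotinamide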
#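 Assay system: engineered S. cerevisiae DeaD replicative-lifespan strain, galactose-grown log-phase cells; Buffer or medium: CSMM-D glucose medium, restrictive; Probe or stimulus: nicotinamide 1.5 mM; Compound: single dose 10 µM compound, 0.25% DMSO; Schedule: 4 h preincubation then 48 h treatment at 30 °C; Technique: OD615 measurement.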
# RAM inhibit – yeast RAM network inhibition; S. cerevisiae dse1pr::URA3 reporter, 5-FOA growth OD615, 2 d; analog-sensitive cbk1-as2 kinase mutant strain; hit rate 1.8% among 190,000; inhibition, % at 50 µM;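 active = inhibition above a set limit, 3 SD over mean compound inhibition, cut at about 8.4% in these data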;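 note: 0% = DMSO-only wells with no growth and 100% = 10 µM 1-NA-PP1 full growth; inhibition rescues growth on 5-FOA so higher OD means more RAM inhibition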
# KCC2 mod – modulators of human KCC2 chloride dependent transport; Q9H2X9; KCC2 cells, thallium flux FluoZin-2 fluorescence; B-score of Tl+ flux slope (higher = more flux/activation; lower = inhibition) at 10 µM; hit rate 2.2% among 190,000;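 active = thallium flux slope and its plate-corrected score both differing from the plate sample mean at a set confidence after two filtering rounds, in either direction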;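 note: slope of fluorescence scaled to starting intensity during 10 to 20 s after thallium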
# Target sequence (Q9H2X9 whole entry, looked up): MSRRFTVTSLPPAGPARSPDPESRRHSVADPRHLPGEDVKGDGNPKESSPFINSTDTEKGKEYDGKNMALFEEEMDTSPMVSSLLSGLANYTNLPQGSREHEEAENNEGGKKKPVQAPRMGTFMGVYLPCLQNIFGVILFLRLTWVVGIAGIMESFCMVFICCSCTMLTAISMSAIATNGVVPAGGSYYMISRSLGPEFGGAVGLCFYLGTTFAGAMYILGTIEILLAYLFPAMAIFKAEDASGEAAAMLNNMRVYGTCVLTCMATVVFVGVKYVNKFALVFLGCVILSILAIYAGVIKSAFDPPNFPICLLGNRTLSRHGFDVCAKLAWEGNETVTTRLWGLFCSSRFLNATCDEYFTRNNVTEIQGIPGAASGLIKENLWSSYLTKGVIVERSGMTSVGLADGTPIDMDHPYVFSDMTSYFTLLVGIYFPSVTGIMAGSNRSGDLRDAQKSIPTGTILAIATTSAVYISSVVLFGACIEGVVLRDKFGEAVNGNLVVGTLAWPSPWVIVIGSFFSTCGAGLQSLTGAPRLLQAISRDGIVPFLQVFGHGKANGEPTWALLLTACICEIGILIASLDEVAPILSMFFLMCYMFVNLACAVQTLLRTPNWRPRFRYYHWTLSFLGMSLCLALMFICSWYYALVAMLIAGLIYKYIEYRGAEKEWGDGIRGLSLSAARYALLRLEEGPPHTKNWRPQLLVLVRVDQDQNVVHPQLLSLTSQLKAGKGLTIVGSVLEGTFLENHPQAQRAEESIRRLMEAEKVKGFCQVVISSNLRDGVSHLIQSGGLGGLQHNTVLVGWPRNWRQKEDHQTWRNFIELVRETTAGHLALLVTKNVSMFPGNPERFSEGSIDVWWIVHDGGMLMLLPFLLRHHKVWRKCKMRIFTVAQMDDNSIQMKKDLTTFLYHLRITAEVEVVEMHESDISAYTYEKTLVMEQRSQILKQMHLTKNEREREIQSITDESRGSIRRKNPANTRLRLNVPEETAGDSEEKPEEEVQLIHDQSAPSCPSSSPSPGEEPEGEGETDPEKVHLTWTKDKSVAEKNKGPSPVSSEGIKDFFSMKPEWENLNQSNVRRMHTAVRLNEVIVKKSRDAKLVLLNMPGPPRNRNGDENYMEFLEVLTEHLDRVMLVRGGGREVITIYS
# WT yeast gro inh – growth inhibition of WT yeast, mitochondrial fusion screen; mitochondrial fusion phenotypic screen, WT strain; inhibition, % at 10 µM; hit rate 2.1% among 190,000; in the data active = inhibition above about 58%; tested in S. cerevisiae
# Active calls of the source: *; . = no result shown.
SMILES,BB579 growth dn,Yeast life ext,RAM inhibit,KCC2 mod,WT yeast gro inh
O=C(COC(=O)CSc1ccc2ccccc2c1Br)NC1CC1,.,.,-2.2,-0.381,-6.7
CCOC(=O)c1cc(-c2ccccc2)sc1NC(=O)C(C)OC(=O)c1cccc(S(=O)(=O)N(C)C)c1 (configuration not stated),-14.6,6.6,4.1,-0.0918,-9.3
Cc1ccc(C(=C2C3C=CC2C2C(=O)NC(=O)C32)c2ccc(C)cc2)cc1 (configuration not stated),-55.6,-7.2,6.0,0.493,82.8*
CCc1ccc(OCc2nnc(SCC(=O)N3CCN(c4ccccc4)CC3)o2)cc1,-35.2,.,8.4*,-0.425,-4.2
O=C(OCC(=O)c1c[nH]c2ccccc12)c1ccc([N+](=O)[O-])s1,.,.,1.2,.,96.7
COc1ccc(C(=O)NC(C)c2nnc(SCC(=O)Nc3nc4ccccc4s3)n2C)cc1 (configuration not stated),-16.5,-11.9,0.5,-4.63*,25.4
O=C1Nc2ccc(Cl)cc2[C@@](C#CC2CC2)(C(F)(F)F)O1,.,.,.,-1.54,82.3*
Cc1cc(C(=O)CSc2nnc(-c3ccc(Cl)cc3)n2CC2CCCO2)c(C)n1C (configuration not stated),-2.8,-29.8,2.6,.,67.5*
Cc1oc(CC(C)C)c(CN)c1C(=O)O,-27.1,-20.4,-1.4,-0.169,1.9
N#CC(C#N)=Cc1cc2ccccc2nc1N1CCCCC1,-24.4,35.8*,1.2,-0.576,-26.9
Cc1cc(C)cc(-n2c(SCC(=O)NCc3ccco3)nc3ccccc3c2=O)c1,-41.2,56.4*,3.3,1.71,-17.0
COc1ccc(C(=O)N(c2ccc(OC)cc2)S(=O)(=O)c2cccs2)cc1,3.0,0.1,6.3,-0.564,73.7*
C=CCO/N=C/C1C(=O)CC(C)(C)CC1=O,-12.3,39.0*,2.8,0.962,16.9
COc1cccc(-c2ccc(C#N)c(OC(=O)c3ccc(Cl)cc3)n2)c1,-32.7,-0.8,0.1,.,-6.2
CC(=O)N1CCN(Cc2nc3cc(NC(=O)c4ccc(F)cc4)ccc3n2C)CC1,.,.,-0.6,-0.956,0.3
O=C(O)C1CCCCC1C(=O)Nc1cc(C(F)(F)F)ccc1Cl (configuration not stated),.,.,0.0,-0.124,-26.5
c1ccc(CCSc2ncnc3nc[nH]c23)cc1,-32.7,-4.7,1.6,-2.34,-0.5
COC(=O)c1c(NC(=O)CN2CCC3(O)CCCCC3C2c2ccccc2OC)sc(C)c1C (configuration not stated),-18.4,0.6,-1.2,0.0331,73.3*
Cc1cc(O)c(/C=N/Nc2cccc(Cl)c2)c(=O)o1,97.6*,-25.6,-1.2,-0.79,44.5
COc1cc(C(=O)Nc2cccc(S(=O)(=O)N3CCCC3)c2)cc(OC)c1C,.,.,.,0.383,.
O=C(CSc1cccc2cccnc12)Nc1cccc(S(=O)(=O)N2CCOCC2)c1,.,.,0.9,0.712,-1.5
CC(C)c1ccc(N=C(N)N=C(N)N)cc1,.,.,-0.4,0.234,-8.2
COc1ccccc1-c1nc2cc3ccccc3cc2nc1-c1ccccc1,-57.4,4.4,10.8*,0.0852,51.8
CCOc1ccc(-c2nc(C#N)c(NCc3ccc4c(c3)OCO4)o2)cc1,-16.1,-2.2,10.7*,-0.296,8.8
O=C(Nc1ccc(N2CCCCC2)c(Cl)c1)c1ccc2c(c1)OCCO2,-19.0,-13.4,0.6,.,68.5*
SMILES,BB579 growth dn,Yeast life ext,RAM inhibit,KCC2 mod,WT yeast gro inh
Cc1ccc(-n2cc(CN3CCC(CO)(Cc4cccc(C(F)(F)F)c4)CC3)cn2)cc1,.,.,0.5,0.48,93.0*
Cc1ccc2nc(NC(=O)C(NS(=O)(=O)c3cccc4nsnc34)C(C)C)sc2c1 (configuration not stated),-23.4,1.8,0.7,-0.0282,14.2
O=C(NC1CCCCC1)C(c1cccnc1)N(C(=O)c1ccc(Cl)nc1)C1CCCCC1 (configuration not stated),.,.,1.3,0.695,-11.1
O=C(Nc1ccc2c(c1)OCO2)c1ccccc1SCC(=O)N1CCCC1,-45.6,-24.8,0.1,.,65.0*
O=c1nc(-c2ccccc2)c2ccccc2[nH]1,-23.9,-7.8,3.1,-0.46,-7.0
COC(=O)/C(=C\c1ccc2c(c1)c1ccccc1n2C)NC(=O)c1ccccc1,-11.7,0.0,8.6*,-1.26,18.5
CCn1ncc(Cl)c1C(=O)Nc1cc([N+](=O)[O-])ccc1OC,-7.5,-0.2,2.3,1.4,-15.5
COc1ccc(NC(=O)C2CCN(S(=O)(=O)c3ccc(Br)s3)CC2)cc1OC,-44.4,16.6,10.5*,-0.936,-3.0
Cc1ccc(-c2nnc3n2N=C(c2ccccc2)CS3)cc1,-24.6,-10.9,3.8,-0.466,-7.4
CCn1c(Cn2nnc(-c3ccccc3)n2)nnc1SCc1ccc(Cl)c(Cl)c1,-57.5,-4.3,3.1,-1.77,78.8*
CN(C)/C=C(\C#N)C(=O)c1cccc(Oc2ccc(Br)cc2)c1,-61.0,-7.4,0.0,-1.05,-9.5
c1ccc2c(CSc3ncnc4nc[nH]c34)cccc2c1,.,.,2.8,-1.19,65.4*
Cc1cc(Cl)cc(C)c1OCCCCn1ccnc1,-57.8,-10.2,-0.6,-0.686,76.0*
COc1ccc(Nc2nnc(SCC(=O)Nc3ccc4[nH]c(=O)[nH]c4c3)s2)cc1,.,.,10.4*,-0.899,11.4
Cc1ccc(-c2c(C(=O)NCc3ccc(F)cc3)oc(=O)c3ccccc23)cc1,-11.6,0.1,4.2,0.113,61.8*
COc1ccc(CNC(=O)c2ccc3c(=O)n(CCCN4CCCC4=O)c(=S)[nH]c3c2)cc1,.,.,6.7,-0.0442,7.2
Cc1oc(-c2ccc3c(c2)OCCO3)cc1C(=O)O,89.8*,.,-0.1,1.03,33.2
O=C(CSc1ncnc2sc3c(c12)CCC3)Nc1ccccc1C(=O)O,.,.,.,-0.00455,.
Cc1ccc2nc3c(nc2c1)-c1ccccc1C3=O,59.3*,-9.0,3.4,-0.277,39.5
NCCCC[C@H]1CNC(=O)C(=O)N1CCC12CC3CC(CC(C3)C1)C2,.,.,.,-0.855,.
C=CCC1(C#N)C(SC)=NC2=C(C(=O)CC(C)(C)C2)C1c1ccc(Br)cc1 (configuration not stated),-2.7,-0.1,1.9,-1.77,73.8*
CC(C)c1nc(N2CCN(C(=O)c3ccccc3)CC2)c(C#N)c2c1COC(C)(C)C2,-20.8,-3.4,1.8,0.135,25.2
COc1cc(/C=C(\C#N)c2ccccn2)cc(OC)c1O,.,.,.,-2.91,.
CC1CN(c2nc3ccccc3nc2C(C#N)C(=O)OC2CCCCC2)CC(C)O1 (configuration not stated),-5.8,0.6,5.1,-0.265,59.6*
COc1ccc(C(=O)/C(=C/c2cccs2)c2nc3ccccc3o2)cc1,-35.0,3.4,4.7,.,-13.6
COc1ccc(NCC(=O)N/N=C(\C)c2cc3ccccc3o2)cc1,.,.,-0.1,0.3,13.9
CCOC(=O)C1=CN(Cc2ccc(OC)cc2)C=C(C(=O)OCC)C1c1cccs1,.,.,10.2*,-0.151,31.9
Cn1c(C(=O)Nc2ccc3c(c2)OCO3)cc2c(=O)n(C)c3ccccc3c21,-40.6,-4.7,4.5,0.00147,9.5
Cc1ccc(S(=O)(=O)c2nnn3c2nc(Nc2cccc(C)c2)c2ccccc23)cc1,-22.6,1.6,5.1,-0.147,0.8
